The results in this text go back to ChEMBL document CHEMBL1146217, “Growth inhibition of Mycobacterium bovis, Mycobacterium tuberculosis and Mycobacterium avium in vitro: effect of 1-beta-D-2'-arabinofuranosyl and 1-(2'-deoxy-2'-fluoro-beta-D-2'-ribofuranosyl) pyrimidine nucleoside analogs” (J Med Chem, 2007).

One may read the inhibition as the drop in the measured response relative to a control, in per cent. A low value points to a weak effect. Broadly, the MIC90 is an inhibitory concentration at the 90% level, which refers to growth in some studies and to a panel of isolates in others. High values mean lower susceptibility, low ones higher susceptibility. As a reminder, the MIC is the lowest concentration found to suppress growth. A higher MIC goes with a less susceptible organism. In general, Inhibition refers to how much of the control response was suppressed. A word on the CC50: it is the concentration at which the toxic effect on the cells reaches its halfway point. Higher therefore signals lower toxicity to the cells.

The test system of series [1] is Mycobacterium avium. The series can be described thus: Antimycobacterial activity against Mycobacterium avium ATCC 25291 at 50 ug/mL by microplate Alamar blue assay. The series is classed as functional. The method, boiled down:
(§1)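 MABA with M. bovis BCG, M. tuberculosis H37Ra or M. avium ATCC 25291. DMSO stocks (10 mg/mL) diluted in 7H9GC; final inoculum 2.5 × 10⁵ CFU/mL. Incubated 6 days, then alamar blue plus Tween 80 added and read by fluorescence after about 24 h. […]. Tested in triplicate at 100, 50, 10 and 1 µg/mL; two experiments, mean reported.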
(In general: Alamar Blue is a resazurin reagent that responds to reducing activity.)

For series [2], the system named is Mycobacterium tuberculosis. The series can be described thus: Antimycobacterial activity against Mycobacterium tuberculosis H37Ra by microplate Alamar blue assay. Format: functional. The method in brief: (§2)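 Same alamar blue microplate setup (7H9GC, 2.5 × 10⁵ CFU/mL, 6 days, then dye read after about 24 h), using 2-fold compound dilutions. MIC90 is the lowest concentration giving about 90% inhibition relative to bacteria-only wells after background subtraction. Visual MIC is the lowest concentration preventing the blue-to-pink change.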

Another series has as its system Escherichia coli. Briefly: Antibacterial activity against Escherichia coli ATCC 25922 after 16 to 20 hrs by broth microdilution method. Format: functional. The conditions noted are these: Escherichia coli, ATCC 25922. The method in brief: (§3)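 Broth microdilution MIC. Exponentially growing bacteria diluted in sterile liquid medium to a final inoculum of 1 × 10⁴ CFU/mL. Cultured with compound dilutions for 16-20 h; compounds tested at 100, 50, 10 and 1 µg/mL. MIC taken as the concentration giving 100% inhibition of bacterial growth.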
In general terms: Dilution methods test growth across graded concentrations, often in twofold steps.

Series [3] relates to Mycobacterium avium. Briefly: Antimycobacterial activity against Mycobacterium avium ATCC 25291 by microplate Alamar blue assay. The series is classed as functional. The method in brief:
as §2

The subject of the next series is Bacillus subtilis. Briefly: Antibacterial activity against Bacillus subtilis ATCC 6633 after 16 to 20 hrs by broth microdilution method. Format: functional. The conditions noted are these: Bacillus subtilis, ATCC 6633. The method, boiled down:
as §3

A further series concerns Vero. The series can be described thus: Toxicity against Vero cells after 3 days by MTT test. The note with it: chlorocebus sabaeus, 72 h. Format: cell-based. The method in brief: (§4)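 MTT viability assay. Vero or HFF cells seeded at 2.5 × 10⁵ cells/well and left to attach 6-8 h. Exposed to compound at 100, 50, 25, 12.5, 6.3 and 1.5 µg/mL for 3 days at 37 °C, with a DMSO control. MTT added for 4 h, then solubilized overnight; absorbance read at 560-650 nm.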
Background: Tetrazolium dyes change colour on reduction, which living cells bring about.

A further series concerns Staphylococcus aureus. Briefly: Antibacterial activity against Staphylococcus aureus ATCC 25923 after 16 to 20 hrs by broth microdilution method. The series is classed as functional. The conditions noted are these: for MIC: Staphylococcus aureus, ATCC 25923. The method, boiled down: as §3
For series [4], the system named is Mycobacterium tuberculosis. Briefly: Antimycobacterial activity against Mycobacterium tuberculosis H37Ra at 10 ug/mL by microplate Alamar blue assay. Format: functional. The method in brief: as §1
For series [5], the system named is Mycobacterium tuberculosis. Briefly: Antimycobacterial activity against Mycobacterium tuberculosis H37Ra at 1ug/mL by microplate Alamar blue assay. Format: functional. The method in brief: as §1
A further series deals with Streptococcus pneumoniae. Briefly: Antibacterial activity Streptococcus pneumoniae ATCC 49619 after 16 to 20 hrs by broth microdilution method. Format: functional. The conditions noted are these: for MIC: Streptococcus pneumoniae, ATCC 49619. The method, boiled down:
as §3

The subject of a further series is Listeria monocytogenes. Briefly: Antibacterial activity Listeria monocytogenes ATCC 15313 after 16 to 20 hrs by broth microdilution method. The conditions noted are these: for MIC: Listeria monocytogenes, ATCC 15313. Format: functional. The method in brief:
as §3

Another series deals with Streptococcus pyogenes. Briefly: Antibacterial activity Streptococcus pyogenes ATCC 19615 after 16 to 20 hrs by broth microdilution method. The series is classed as functional. The note with it: for MIC: Streptococcus pyogenes, ATCC 19615. The method, boiled down:
as §3

Another series relates to Klebsiella aerogenes. The series can be described thus: Antibacterial activity against Enterobacter aerogenes after 16 to 20 hrs by broth microdilution method. The conditions noted are these: Klebsiella aerogenes. The series is classed as functional. The method in brief: as §3
For the next series, the system named is Enterococcus faecalis. Briefly: Antibacterial activity Enterococcus faecalis ATCC 29212 after 16 to 20 hrs by broth microdilution method. Format: functional. The conditions noted are these: for MIC: Enterococcus faecalis, ATCC 29212. The method in brief:
as §3

Series [6] concerns Mycobacterium avium. The series can be described thus: Antimycobacterial activity against Mycobacterium avium ATCC 25291 at 100 ug/mL by microplate Alamar blue assay. Format: functional. The method, boiled down:
as §1

Series [7] relates to Mycobacterium tuberculosis. Briefly: Antimycobacterial activity against Mycobacterium tuberculosis H37Ra at 50 ug/mL by microplate Alamar blue assay. Format: functional. The method, boiled down:
as §1

For another series, the system named is Pseudomonas aeruginosa. The series can be described thus: Antibacterial activity against Pseudomonas aeruginosa […] after 16 to 20 hrs by broth microdilution method. The conditions noted are these: Pseudomonas aeruginosa, ATCC 13048. The series is classed as functional. The method in brief:
as §3

Another series concerns Proteus vulgaris. The series can be described thus: Antibacterial activity against Proteus vulgaris ATCC 49132 after 16 to 20 hrs by broth microdilution method. The series is classed as functional. The method, boiled down:
as §3

Series [8] in a line: Toxicity against human foreskin fibroblast cells after 3 days by MTT test. Format: cell-based. The method, boiled down: as §4
Another series deals with Salmonella typhimurium. The series can be described thus: Antibacterial activity against Salmonella Typhimurium after 16 to 20 hrs by broth microdilution method. Format: functional, Salmonella enterica subsp. enterica serovar Typhimurium. The conditions noted are these: Salmonella enterica. The method, boiled down: as §3
Series [9] relates to Mycobacterium tuberculosis. Briefly: Antimycobacterial activity against Mycobacterium tuberculosis H37Ra at 100 ug/mL by microplate Alamar blue assay. The series is classed as functional. The method in brief: as §1
Series [10] concerns Staphylococcus epidermidis. Briefly: Antibacterial activity against Staphylococcus epidermidis ATCC 14990 after 16 to 20 hrs by broth microdilution method. Format: functional. The conditions noted are these: for MIC: Staphylococcus epidermidis, ATCC 14990. The method, boiled down: as §3

Molecules are shown by their SMILES. In brackets after ≈: the same amount, converted by molar mass. A value given as a limit tells only on which side of the number the result lay.

Take `CCCCCCCCCCC#Cc1cn([C@@H]2O[C@H](CO)[C@@H](O)[C@H]2F)c(=O)[nH]c1=O`: the inhibition at 50 µg/mL with Mycobacterium avium [1] was 50%; in series [7], 100%. Further, the MIC90 was 1 µg/mL (≈ 2.44 µM) in [2] and 50 µg/mL (≈ 122 µM) with Mycobacterium avium [3]. Moreover, the MIC was over 100 µg/mL against Escherichia coli; over 100 µg/mL against Bacillus subtilis; 100 µg/mL (≈ 244 µM) against Staphylococcus aureus; 100 µg/mL (≈ 244 µM) against Streptococcus pneumoniae; 100 µg/mL (≈ 244 µM) with Listeria monocytogenes; 100 µg/mL (≈ 244 µM) against Streptococcus pyogenes. The MIC is over 100 µg/mL with Klebsiella aerogenes; 100 µg/mL (≈ 244 µM) in the series with Enterococcus faecalis; over 100 µg/mL with Pseudomonas aeruginosa; over 100 µg/mL with Proteus vulgaris; over 100 µg/mL in the series with Salmonella typhimurium; 100 µg/mL (≈ 244 µM) in [10]. This compound gave a CC10 in the series on Vero of over 100 µg/mL. Besides, the Inhibition (with Staphylococcus aureus; in the series on Streptococcus pneumoniae; with Listeria monocytogenes; in the series with Streptococcus pyogenes; in the series on Enterococcus faecalis; in series [10]) was 100% throughout. Further, 10 µg/mL produced 100% inhibition in series [4]. The compound also gave an inhibition at 1 µg/mL in series [5] of 70%. Further, the inhibition at 100 µg/mL (with Mycobacterium avium [6]; in series [9]) was 100% in each case. In series [8], this compound registered a CC50 at 72 h of over 100 µg/mL.
With `CCCCCCCCCCCC#Cc1cn([C@@H]2O[C@H](CO)[C@@H](O)[C@H]2F)c(=O)[nH]c1=O`, the inhibition at 50 µg/mL with Mycobacterium avium [1] came to 50%; in series [7] it was 100%. In addition, the values for the MIC90 (in series [2]; against Mycobacterium avium [3]) were 1 µg/mL (≈ 2.36 µM) and 50 µg/mL (≈ 118 µM), respectively. The MIC in the series with Escherichia coli was over 100 µg/mL; against Bacillus subtilis it was over 100 µg/mL; against Staphylococcus aureus, 100 µg/mL (≈ 236 µM); in the series with Streptococcus pneumoniae, 100 µg/mL (≈ 236 µM); in the series with Listeria monocytogenes it was 100 µg/mL (≈ 236 µM); in the series on Streptococcus pyogenes, 100 µg/mL (≈ 236 µM). Besides, the MIC is over 100 µg/mL against Klebsiella aerogenes; 100 µg/mL (≈ 236 µM) in the series with Enterococcus faecalis; over 100 µg/mL against Pseudomonas aeruginosa; over 100 µg/mL in the series on Proteus vulgaris; over 100 µg/mL against Salmonella typhimurium; 100 µg/mL (≈ 236 µM) in [10]. Also, the CC10 in the series with Vero is over 100 µg/mL. Moreover, the Inhibition (with Staphylococcus aureus; with Streptococcus pneumoniae; with Listeria monocytogenes; with Streptococcus pyogenes; with Enterococcus faecalis; in series [10]) was 100% each time. Besides, in [4], the inhibition at 10 µg/mL was 100%. This compound displayed an inhibition at 1 µg/mL in series [5] of 90%. For the same compound, the inhibition at 100 µg/mL (in the series on Mycobacterium avium [6]; in series [9]) was 100% throughout. In series [8], the CC50 at 72 h was over 100 µg/mL.
For `CCCCCCCCCCC#Cc1cn([C@@H]2O[C@H](CO)[C@@H](O)[C@@H]2O)c(=O)[nH]c1=O`, the values for the inhibition at 50 µg/mL (in the series on Mycobacterium avium [1]; in series [7]) were 55% and 100%, respectively. Further, the MIC90 in [2] is 1 µg/mL (≈ 2.45 µM); against Mycobacterium avium [3] it was 50 µg/mL (≈ 122 µM). Moreover, in the series on Vero, the CC10 is over 100 µg/mL. In series [4], this compound came in with an inhibition at 10 µg/mL of 100%. Also, at 1 µg/mL the inhibition in series [5] was 75%. The inhibition at 100 µg/mL (in the series with Mycobacterium avium [6]; in series [9]) was 100% throughout. This compound returned a CC50 at 72 h in series [8] of over 100 µg/mL.
